Assay results reported in ChEMBL document CHEMBL1152818, “Structural bioinformatics-based design of selective, irreversible kinase inhibitors” (Science, 2005).
Active and inactive are the calls of the source. The rule behind the calls is not given here.

Tests used:
[1] = Inhibition of EGF-stimulated RSK2 Ser386 autophosphorylation in serum starved african green monkey COS7 cells by immunoprecipitation and Western blot; assay type: cell-based, Chlorocebus aethiops; details: cos-7
Outline: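 COS-7 cells serum-deprived 20 h, exposed to a range of inhibitor concentrations, then stimulated with EGF (1 ng/mL) for 10 min. Endogenous RSK2 immunoprecipitated and blotted for phospho-Ser386 and total RSK2. EC50 taken from the concentration series.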

NIH3T3 [2] = assay: Inhibition of PMA-stimulated histone H3 phosphorylation in mouse NIH-3T3 cells at 10 uM by SDS page and Western blot; assay type: functional, cell-based
[3] = target: Ribosomal protein S6 kinase alpha-5 (Homo sapiens) (UniProt O75582); assay: Inhibition of MSK1-mediated histone H3 Ser10 phosphorylation expressed in serum starved african green monkey COS7 cells by Western blot; assay type: cell-based; details: COS-7
Outline: (§1)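 COS-7 cells transfected with HA-tagged WT or M498T MSK1. Lysed in Laemmli buffer. Western blots probed for phospho-Ser386 RSK (MSK1 autophosphorylation), HA epitope and phospho-Ser10 histone H3.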

COS-7 [4] = assay: Inhibition of EGF-stimulated ERK2 phosphorylation in serum starved african green monkey COS7 cells at 10 µM by Western blot; details: Chlorocebus aethiops
[5] = target: Tyrosine-protein kinase Fyn (Homo sapiens, UniProt P06241, V285C); assay: Inhibition of FYN Val285Cys mutant expressed in Escherichia coli
COS-7 [6] = assay: Inhibition of EGF-stimulated ERK1 phosphorylation in serum starved african green monkey COS7 cells at 10 µM by Western blot; details: Chlorocebus aethiops
[7] = system: Ribosomal protein S6 kinase alpha-5 (Homo sapiens), O75582 [M498T]; assay: Inhibition of MSK1 M498T mutant phosphorylation expressed in serum starved african green monkey COS7 cells by Western blot; assay type: cell-based; details: COS-7; outline: as §1
[8] = system: Ribosomal protein S6 kinase alpha-3 (Homo sapiens), P51812 [T493M]; assay: Binding affinity to RSK2 T493M mutant at 1 uM preincubated for 1 hr by denaturing gel electrophoresis and Western blot
Outline: (§2)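 His6-tagged RSK2 C-terminal kinase domains (WT or mutant) exposed to 1 μM biotin-fmk for 1 hour in the presence of His6-ERK2. Proteins resolved by SDS-PAGE. Western blot probed with streptavidin-HRP for covalent label and anti-His6 for total protein.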

[9] = target: Ribosomal protein S6 kinase alpha-1 (Homo sapiens) (UniProt Q15418); assay: Binding affinity to RSK1 in HEK293 cells assessed as protein labeling at 1 µM preincubated for 1 hr by enhanced chemiluminescence detection
[10] = target: T1, Ribosomal protein S6 kinase alpha-3 (Homo sapiens, UniProt P51812); assay: Binding affinity to wild type RSK2 at 1 uM preincubated for 1 hr by denaturing gel electrophoresis and Western blot; outline: as §2
[11] = target: T1, Ribosomal protein S6 kinase alpha-3; assay: Binding affinity to RSK2 in HEK293 cells assessed as protein labeling at 1 µM preincubated for 1 hr by immunodepletion method
[12] = system: Ribosomal protein S6 kinase alpha-3 (Homo sapiens), P51812 [C436V]; assay: Binding affinity to RSK2 C436V mutant at 1 uM preincubated for 1 hr by denaturing gel electrophoresis and Western blot; outline: as §2
[13] = target: T1, Ribosomal protein S6 kinase alpha-3; assay: Binding affinity to RSK2 in HEK293 cells assessed as protein labeling at 1 µM preincubated for 1 hr by enhanced chemiluminescence detection
[14] = target: Ribosomal protein S6 kinase alpha-1 (Homo sapiens) (UniProt Q15418); assay: Binding affinity to RSK1 in HEK293 cells assessed as protein labeling at 1 µM preincubated for 1 hr by immunodepletion method
[15] = target: Ribosomal protein S6 kinase alpha-3 (Homo sapiens, UniProt P51812, T493M); assay: Inhibition of RSK2 C-terminal kinase domain T493M mutant expressed in Escherichia coli preincubated for 30 mins
Outline: (§3)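 His6-tagged RSK2 CTDs (WT or mutant) expressed in E. coli, activated with bacterially expressed His6-ERK2 plus ATP. Enzyme at 1 nM pretreated with inhibitor for 30 min, then assayed with 0.1 mM ATP and 0.1 mM "CTD-tide" peptide substrate.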

[16] = target: Ribosomal protein S6 kinase alpha-3 (Homo sapiens, UniProt P51812, C436V); assay: Inhibition of RSK2 C-terminal kinase domain C436V mutant expressed in Escherichia coli preincubated for 30 mins; outline: as §3
[17] = target: T1, Ribosomal protein S6 kinase alpha-3; assay: Inhibition of RSK2 C-terminal kinase domain expressed in Escherichia coli preincubated for 30 mins; outline: as §3
[18] = system: Tyrosine-protein kinase transforming protein Src (Avian leukosis virus RSA (RSV-SRA) (Rous sarcoma virus (strainSchmidt-Ruppin A))), P00524 [V281C]; assay: Inhibition of Rous sarcoma virus V-src V281C mutant expressed in mouse NIH-3T3 cells assessed as reduction in steady-state phosphotyrosine level preincubated for 1 hr by Western blot; assay type: cell-based; details: NIH3T3
[19] = system: Tyrosine-protein kinase transforming protein Src (Avian leukosis virus RSA (RSV-SRA) (Rous sarcoma virus (strainSchmidt-Ruppin A))), P00524 [V281C]; assay: Reversion of Rous sarcoma virus V-src V281C mutant-dependent cell morphology in mouse NIH-3T3 cells assessed as cells acquiring actin stress fibres at 1 uM after 16 hrs by phalloidin-FITC and DAPI staining; assay type: cell-based; details: NIH3T3
NIH3T3 [20] = assay: Reversion of Rous sarcoma virus wild type V-src-dependent cell morphology in mouse NIH-3T3 cells assessed as cells acquiring actin stress fibres at 1 uM after 16 hrs by phalloidin-FITC and DAPI staining; assay type: cell-based
NIH3T3 [21] = assay: Inhibition of Rous sarcoma virus wild type V-src expressed in mouse NIH-3T3 cells assessed as reduction in steady-state phosphotyrosine level preincubated for 1 hr by Western blot; assay type: cell-based

T1 sequence (P51812 whole entry): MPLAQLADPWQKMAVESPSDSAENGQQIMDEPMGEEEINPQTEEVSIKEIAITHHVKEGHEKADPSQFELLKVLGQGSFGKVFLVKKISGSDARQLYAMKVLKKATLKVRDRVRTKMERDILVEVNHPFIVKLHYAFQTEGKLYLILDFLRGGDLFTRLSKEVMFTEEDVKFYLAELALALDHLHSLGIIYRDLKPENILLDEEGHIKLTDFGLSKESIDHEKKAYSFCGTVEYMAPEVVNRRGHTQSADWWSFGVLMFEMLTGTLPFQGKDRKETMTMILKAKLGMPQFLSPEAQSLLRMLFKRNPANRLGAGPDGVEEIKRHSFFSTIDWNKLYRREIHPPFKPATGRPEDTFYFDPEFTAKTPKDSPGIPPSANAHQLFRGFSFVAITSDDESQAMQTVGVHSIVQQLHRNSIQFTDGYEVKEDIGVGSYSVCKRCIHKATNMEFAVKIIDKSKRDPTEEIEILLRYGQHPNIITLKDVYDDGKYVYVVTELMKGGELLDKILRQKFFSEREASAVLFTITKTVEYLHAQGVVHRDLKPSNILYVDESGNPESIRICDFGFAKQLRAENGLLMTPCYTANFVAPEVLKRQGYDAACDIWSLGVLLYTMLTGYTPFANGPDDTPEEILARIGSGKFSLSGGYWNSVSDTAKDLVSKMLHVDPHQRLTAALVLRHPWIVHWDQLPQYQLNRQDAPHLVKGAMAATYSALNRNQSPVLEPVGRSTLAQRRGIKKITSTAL
Tyrosine-protein kinase Fyn, sequence (P06241 2-537 V285C limits assumed): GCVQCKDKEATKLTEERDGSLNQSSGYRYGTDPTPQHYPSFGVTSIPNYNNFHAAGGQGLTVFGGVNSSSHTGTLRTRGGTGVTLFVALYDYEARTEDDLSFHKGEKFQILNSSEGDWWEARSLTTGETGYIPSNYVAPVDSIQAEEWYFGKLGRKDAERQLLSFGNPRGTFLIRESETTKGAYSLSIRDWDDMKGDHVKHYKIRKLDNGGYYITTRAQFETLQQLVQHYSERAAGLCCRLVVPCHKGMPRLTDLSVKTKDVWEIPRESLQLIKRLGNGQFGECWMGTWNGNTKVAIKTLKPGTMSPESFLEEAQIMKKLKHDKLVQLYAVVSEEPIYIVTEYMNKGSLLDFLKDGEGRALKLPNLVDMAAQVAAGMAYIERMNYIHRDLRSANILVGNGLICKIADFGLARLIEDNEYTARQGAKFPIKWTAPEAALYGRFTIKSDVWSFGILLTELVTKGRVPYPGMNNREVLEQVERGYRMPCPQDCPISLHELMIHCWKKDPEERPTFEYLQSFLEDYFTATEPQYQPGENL
Ribosomal protein S6 kinase alpha-1 (Homo sapiens), sequence (Q15418 whole entry, the tested form may be a part): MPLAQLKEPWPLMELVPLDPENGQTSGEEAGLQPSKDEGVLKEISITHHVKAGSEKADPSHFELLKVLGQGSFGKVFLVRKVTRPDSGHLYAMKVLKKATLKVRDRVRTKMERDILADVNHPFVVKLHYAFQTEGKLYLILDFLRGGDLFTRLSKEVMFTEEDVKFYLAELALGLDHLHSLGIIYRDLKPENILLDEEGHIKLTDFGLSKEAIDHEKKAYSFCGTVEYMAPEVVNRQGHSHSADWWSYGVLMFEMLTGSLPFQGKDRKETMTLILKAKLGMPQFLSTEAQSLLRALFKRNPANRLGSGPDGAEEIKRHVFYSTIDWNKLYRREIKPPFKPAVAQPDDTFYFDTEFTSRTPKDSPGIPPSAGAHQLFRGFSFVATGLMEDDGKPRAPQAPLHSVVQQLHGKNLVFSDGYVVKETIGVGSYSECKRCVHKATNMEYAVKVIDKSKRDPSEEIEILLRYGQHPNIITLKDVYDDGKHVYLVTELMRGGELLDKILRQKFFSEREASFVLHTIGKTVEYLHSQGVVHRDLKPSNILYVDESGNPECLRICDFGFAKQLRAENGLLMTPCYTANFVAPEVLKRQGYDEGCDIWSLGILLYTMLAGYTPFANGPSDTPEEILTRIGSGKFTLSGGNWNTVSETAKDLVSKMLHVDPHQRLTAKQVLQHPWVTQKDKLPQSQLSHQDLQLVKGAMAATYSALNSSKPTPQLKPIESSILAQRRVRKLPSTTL
Ribosomal protein S6 kinase alpha-5 (Homo sapiens), O75582 [M498T], sequence (O75582 whole entry M498T): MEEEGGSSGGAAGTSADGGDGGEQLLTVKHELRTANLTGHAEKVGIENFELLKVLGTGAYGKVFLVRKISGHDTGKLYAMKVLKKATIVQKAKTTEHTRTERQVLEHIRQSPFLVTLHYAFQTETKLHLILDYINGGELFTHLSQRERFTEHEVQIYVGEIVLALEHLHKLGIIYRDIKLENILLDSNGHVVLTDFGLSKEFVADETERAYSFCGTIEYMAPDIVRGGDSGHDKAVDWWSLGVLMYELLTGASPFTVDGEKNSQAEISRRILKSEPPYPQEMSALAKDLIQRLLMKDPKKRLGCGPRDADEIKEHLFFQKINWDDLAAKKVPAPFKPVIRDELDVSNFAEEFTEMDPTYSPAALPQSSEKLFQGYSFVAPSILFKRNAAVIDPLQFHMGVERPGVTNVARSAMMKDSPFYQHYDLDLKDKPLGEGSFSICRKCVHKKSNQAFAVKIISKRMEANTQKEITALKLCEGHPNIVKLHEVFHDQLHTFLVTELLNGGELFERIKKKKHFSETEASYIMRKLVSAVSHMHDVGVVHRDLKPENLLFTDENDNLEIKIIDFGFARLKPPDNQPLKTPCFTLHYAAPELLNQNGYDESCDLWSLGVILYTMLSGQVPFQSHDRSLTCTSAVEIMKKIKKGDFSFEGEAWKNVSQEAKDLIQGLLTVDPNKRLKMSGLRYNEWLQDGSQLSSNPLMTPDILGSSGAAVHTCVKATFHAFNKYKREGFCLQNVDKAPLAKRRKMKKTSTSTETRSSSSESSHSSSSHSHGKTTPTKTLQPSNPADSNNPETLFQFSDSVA
Ribosomal protein S6 kinase alpha-3 (Homo sapiens), P51812 [C436V], sequence (P51812 whole entry C436V): as the sequence (P51812 whole entry) above, with C436V counted along it
Ribosomal protein S6 kinase alpha-3 (Homo sapiens, UniProt P51812, C436V), sequence (P51812 whole entry C436V, the tested form may be a part): as the sequence (P51812 whole entry) above, with C436V counted along it
Ribosomal protein S6 kinase alpha-3 (Homo sapiens), P51812 [T493M], sequence (P51812 whole entry T493M, the tested form may be a part): as the sequence (P51812 whole entry) above, with T493M counted along it
Ribosomal protein S6 kinase alpha-3 (Homo sapiens, UniProt P51812, T493M), sequence (P51812 whole entry T493M, the tested form may be a part): as the sequence (P51812 whole entry) above, with T493M counted along it
Ribosomal protein S6 kinase alpha-5 (Homo sapiens), sequence (O75582 whole entry, looked up): as the sequence (O75582 whole entry M498T) above, with T498M counted along it

## Cc1ccc(-c2c(C(=O)CF)n(CCCO)c3ncnc(N)c23)cc1
[1]
  EC50: 200 nM
NIH3T3 [2]
  Activity: inactive
[3]
  Activity: inactive
COS-7 [4]
  Activity: inactive
[5]
  IC50: 1 nM
COS-7 [6]
  Activity: inactive
[7]
  Activity: Active

## Cc1ccc(-c2c(C(=O)CF)n(CCCOC(=O)NCCCCNC(=O)CCCC[C@@H]3SC[C@H]4NC(=O)N[C@@H]34)c3ncnc(N)c23)cc1
[8]
  Activity: inactive
[9]
  Activity: Active
[10]
  Activity: Active
[11]
  Activity: Active
[12]
  Activity: inactive
[13]
  Activity: Active
[14]
  Activity: Active

## Cc1ccc(-c2cn(CCCO)c3ncnc(N)c23)cc1
[15]
  IC50: > 30000 nM
[16]
  IC50: 430 nM
[17]
  IC50: 1200 nM

## Cc1ccc(-c2c(C(=O)CCl)n(CCCO)c3ncnc(N)c23)cc1
[18]
  Activity: Active
[5]
  IC50: 100 nM
[19]
  Activity: 2%
NIH3T3 [20]
  Activity: 75%
NIH3T3 [21]
  Activity: inactive
